The record followed here is ChEMBL document CHEMBL1152830, “Synthesis of 2-sulfanyl-6-methyl-1,4-dihydropyrimidines as a new class of antifilarial agents” (Eur J Med Chem, 2008).

The structures appear in SMILES notation. Activity calls are given as the source filed them. The calls are words filed in the database; no cut-off is given here.

Data set [1] deals with Brugia malayi. The data set can be described thus: Antifilarial activity against Brugia malayi sub-periodic strain assessed as complete loss of motility at 100 uM. Type of data set: functional, organism-based. The method, boiled down:
(§1)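 Adult B. malayi worms kept in vitro with compound, then motility scored. The worms were also moved to fresh drug-free medium at 37 °C for 30 min to judge whether paralysis was irreversible. The vehicle served as control.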

The subject of data set [2] is Brugia malayi. The data set can be described thus: Antifilarial activity against Brugia malayi sub-periodic strain at 100 uM by MTT reduction assay. In kind it is functional. In outline: (§2)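 MTT reduction was measured on adult B. malayi worms after in vitro drug exposure. Each result is percent inhibition of MTT reduction relative to vehicle control, given as mean ± SD.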

Data set [3] has as its system Brugia malayi. The data set can be described thus: Antifilarial activity against Brugia malayi sub-periodic strain assessed as motility at 100 uM. Type of data set: functional, organism-based. In outline:
as §1

Data set [4] has as its system Brugia malayi. The data set can be described thus: Antifilarial activity against Brugia malayi sub-periodic strain assessed as sluggish motility at 25 uM. In kind it is functional, organism-based. The method, boiled down:
as §1

The test system of data set [5] is Brugia malayi. Nature of the data set: Antifilarial activity against Brugia malayi sub-periodic strain assessed as complete loss of motility at 50 uM. Type of data set: functional, organism-based. In outline:
as §1

The subject of data set [6] is Brugia malayi. The data set can be described thus: Antifilarial activity against Brugia malayi sub-periodic strain at 50 uM by MTT reduction assay. In kind it is functional. In outline: as §2
Data set [7] has as its system Brugia malayi. Nature of the data set: Antifilarial activity against Brugia malayi sub-periodic strain at 25 uM by MTT reduction assay. In kind it is functional. In outline:
as §2

The test system of data set [8] is Brugia malayi. The data set can be described thus: Antifilarial activity against Brugia malayi sub-periodic strain in Mastomys coucha assessed as microfilarial count at 100 mg/kg, ip for 5 days measured after 8 days. In kind it is functional. Conditions: route intraperitoneal.
The test system of data set [9] is Brugia malayi. The data set can be described thus: Antifilarial activity against Brugia malayi sub-periodic strain in Mastomys coucha assessed as reduction in worm burden at 100 mg/kg, ip for 5 days relative to control. In kind it is functional. Also noted: scale not given: the % may be the effect or the level left. To be noted: route intraperitoneal.
Data set [10] relates to Brugia malayi. The data set can be described thus: Embryostatic activity against Brugia malayi sub-periodic strain in Mastomys coucha assessed as sterilized female worms at 100 mg/kg, ip for 5 days. In kind it is functional. To be noted: route intraperitoneal.
Another data set relates to Mastomys coucha. Nature of the data set: Toxicity against Mastomys coucha assessed as mortality at 50 to 100 mg/kg, ip for 5 days measured after 15 days. In kind it is organism-based. Also noted: dose 50-100 mg/kg, route intraperitoneal. Conditions: in vivo, 360 h. The method, boiled down: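 Normal (uninfected) Mastomys coucha received the compound i.p. once daily for 5 days. Animals were watched for mortality and for adverse effects on general and gross health during dosing and for up to 15 days after treatment.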

The subject of data set [11] is Brugia malayi. The data set can be described thus: Antifilarial activity against Brugia malayi sub-periodic strain assessed as motility at 50 uM. Type of data set: functional, organism-based. The method, boiled down:
as §1

For data set [12], the system named is Brugia malayi. The data set can be described thus: Antifilarial activity against Brugia malayi sub-periodic strain assessed as motility at 200 uM. In kind it is functional, organism-based. In outline: as §1
For data set [13], the system named is Brugia malayi. The data set can be described thus: Antifilarial activity against Brugia malayi sub-periodic strain assessed as sluggish motility at 400 uM. Type of data set: functional, organism-based. In outline: as §1
Data set [14] deals with Brugia malayi. The data set can be described thus: Antifilarial activity against Brugia malayi sub-periodic strain at 400 uM by MTT reduction assay. Type of data set: functional, organism-based. The method, boiled down:
as §2

Data set [15] relates to Brugia malayi. Nature of the data set: Antifilarial activity against Brugia malayi sub-periodic strain at 200 uM by MTT reduction assay. Type of data set: functional, organism-based. In outline: as §2
The test system of data set [16] is Brugia malayi. The data set can be described thus: Antifilarial activity against Brugia malayi sub-periodic strain in Mastomys coucha assessed as microfilarial count at 25 mg/kg, ip for 5 days measured after 8 days. In kind it is functional. Conditions: route intraperitoneal.
In data set [17] the test system is Brugia malayi. The data set can be described thus: Antifilarial activity against Brugia malayi sub-periodic strain in Mastomys coucha assessed as reduction in worm burden at 25 mg/kg, ip for 5 days relative to control. Also noted: scale not given: the % may be the effect or the level left. Conditions: route intraperitoneal. In kind it is functional.
For data set [18], the system named is Brugia malayi. Nature of the data set: Embryostatic activity against Brugia malayi sub-periodic strain in Mastomys coucha assessed as sterilized female worms at 25 mg/kg, ip for 5 days. In kind it is functional. Conditions: route intraperitoneal.
The subject of data set [19] is Brugia malayi. Nature of the data set: Antifilarial activity against transplanted adult worms of Brugia malayi sub-periodic strain in Meriones unguiculatus assessed as reduction in worm burden 12.5 mg/kg, ip for 5 days relative to control. In kind it is functional, organism-based. Also noted: dose 12.5 mg/kg. The method, boiled down:
(§3)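 Meriones unguiculatus (jirds) carrying transplanted adult B. malayi were dosed i.p. once daily for 5 days, 5 animals per group. Microfilariae in the peritoneal cavity were checked. Live male and female worms and sterilized females were counted. Results are percent relative to untreated controls, given as mean ± SD.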

The subject of data set [20] is Brugia malayi. The data set can be described thus: Embryostatic activity against transplanted adult worms of Brugia malayi sub-periodic strain in Meriones unguiculatus assessed as sterilized female worms at 12.5 mg/kg, ip for 5 days. To be noted: route intraperitoneal. Type of data set: functional. In outline:
as §3

Data set [21] concerns Brugia malayi. Nature of the data set: Antifilarial activity against Brugia malayi sub-periodic strain assessed as complete loss of motility at 25 uM. In kind it is functional, organism-based. The method, boiled down: as §1
Data set [22] has as its system Brugia malayi. Nature of the data set: Antifilarial activity against Brugia malayi sub-periodic strain in Mastomys coucha assessed as microfilarial count at 50 mg/kg, ip for 5 days measured after 8 days. In kind it is functional. Conditions: route intraperitoneal.
The subject of data set [23] is Brugia malayi. The data set can be described thus: Antifilarial activity against Brugia malayi sub-periodic strain in Mastomys coucha assessed as reduction in worm burden at 50 mg/kg, ip for 5 days relative to control. In kind it is functional. Also noted: scale not given: the % may be the effect or the level left. Conditions: route intraperitoneal.
Data set [24] concerns Brugia malayi. Nature of the data set: Embryostatic activity against Brugia malayi sub-periodic strain in Mastomys coucha assessed as sterilized female worms at 50 mg/kg, ip for 5 days. Type of data set: functional. Conditions: route intraperitoneal.
Data set [25] has as its system Brugia malayi. The data set can be described thus: Antifilarial activity against transplanted adult worms of Brugia malayi sub-periodic strain in Meriones unguiculatus assessed as reduction in worm burden 100 mg/kg, ip for 5 days relative to control. Type of data set: functional. Also noted: scale not given: the % may be the effect or the level left. To be noted: route intraperitoneal. In outline:
as §3

In data set [26] the test system is Brugia malayi. Nature of the data set: Embryostatic activity against transplanted adult worms of Brugia malayi sub-periodic strain in Meriones unguiculatus assessed as sterilized female worms at 100 mg/kg, ip for 5 days. To be noted: route intraperitoneal. Type of data set: functional. In outline:
as §3

Data set [27] has as its system Brugia malayi. Nature of the data set: Antifilarial activity against Brugia malayi sub-periodic strain assessed as motility at 25 uM. In kind it is functional, organism-based. The method, boiled down: as §1

On to `CCCCCCCCCCCCCCSC1=NC(c2cccc3ccccc23)C(C(=O)OCC)=C(C)N1` (centres undefined), for which the outcome in the data set on Brugia malayi [1] was Active. Further, the inhibition at 100 µM with Brugia malayi [2] was found to be 24.3%.
Turning to `CCCCCSC1=NC(c2ccc(OC)cc2)C(C(=O)OCC)=C(C)N1` (centres undefined), in the data set with Brugia malayi [3], the result was inactive. In the data set on Brugia malayi [2], this molecule came in with an inhibition at 100 µM of 22.4%.
Turning to `CCOC(=O)C1=C(C)NC(SCc2ccccc2)=NC1c1cccc([N+](=O)[O-])c1` (centres undefined), the outcome with Brugia malayi [1] was Active. For the same molecule, the inhibition at 100 µM in the data set with Brugia malayi [2] is 43.1%.
Take `CCOC(=O)C1=C(C)NC(SCc2ccccc2)=NC1c1ccc(OC)cc1` (centres undefined): the outcome in the data set on Brugia malayi [4], in the data set with Brugia malayi [1] and in the data set on Brugia malayi [5] was Active. Also, 100 µM produced 52.1% inhibition with Brugia malayi [2]. In the data set on Brugia malayi [6], the inhibition at 50 µM is 19.3%. In the data set with Brugia malayi [7], the inhibition entry was “inactive”. The Activity in the data set on Brugia malayi [8] is 89.7; with Brugia malayi [9] it was 19.66%; in the data set with Brugia malayi [10], 34.58%; in the data set with Mastomys coucha, “Non-toxic”.
On to `CCCCCSC1=NC(c2cccc([N+](=O)[O-])c2)C(C(=O)OCC)=C(C)N1` (centres undefined), for which the result in the data set with Brugia malayi [3] was inactive. In the data set with Brugia malayi [2], this molecule came in with an inhibition at 100 µM of 15.4%.
Regarding `CCN(CC)C(=O)N1CCN(C)CC1.O=C(O)CC(O)(CC(=O)O)C(=O)O` [DIETHYLCARBAMAZINE CITRATE], the outcome with Brugia malayi [3], in the data set on Brugia malayi [11], in the data set on Brugia malayi [12] and with Brugia malayi [19] was inactive. Besides, in the data set on Brugia malayi [13], the result was Active. Also, the inhibition result in the data set on Brugia malayi [2], in the data set with Brugia malayi [6], in the data set on Brugia malayi [14] and with Brugia malayi [15] was “inactive” in each case. For the same molecule, the Activity in the data set on Brugia malayi [16] is 20.33; in the data set with Brugia malayi [17], 0%; with Brugia malayi [18] it was 29.7%; in the data set with Brugia malayi [20], 10.53%.
As to `CCCCSC1=NC(c2cccc([N+](=O)[O-])c2)C(C(=O)OCC)=C(C)N1` (centres undefined), the result in the data set on Brugia malayi [1] was Active. This molecule also yielded an inhibition at 100 µM in the data set on Brugia malayi [2] of 25.7%.
Consider `CCCCCSC1=NC(c2ccc(Cl)cc2)C(C(=O)OCC)=C(C)N1` (centres undefined), for which the result with Brugia malayi [3] was inactive. In the data set on Brugia malayi [2], the inhibition entry was “inactive”.
As to `CCOC(=O)C1=C(C)NC(SCc2ccccc2)=NC1c1cccc2ccccc12` (centres undefined), the result in the data set with Brugia malayi [1] was Active. This molecule also gave an inhibition at 100 µM with Brugia malayi [2] of 18.9%.
Turning to `CCCCCSC1=NC(c2cccc3ccccc23)C(C(=O)OCC)=C(C)N1` (centres undefined), the result in the data set on Brugia malayi [3] was inactive. In addition, the inhibition result in the data set on Brugia malayi [2] was “inactive”.
Regarding `CCCCCCCCCCCCCCSC1=NC(c2ccc(F)cc2)C(C(=O)OCC)=C(C)N1` (centres undefined), the result in the data set on Brugia malayi [11] was inactive. In addition, the outcome with Brugia malayi [1] was Active. The inhibition entry with Brugia malayi [2] and in the data set on Brugia malayi [6] was “inactive” in each case.
Consider `CCCCSC1=NC(c2cccc3ccccc23)C(C(=O)OCC)=C(C)N1` (centres undefined), for which the result with Brugia malayi [4], with Brugia malayi [1] and in the data set with Brugia malayi [5] was Active. The molecule also showed an inhibition at 100 µM in the data set on Brugia malayi [2] of 49%. The inhibition result with Brugia malayi [6] was “inactive”. The same molecule had an inhibition at 25 µM with Brugia malayi [7] of 30.4%. Also, the Activity in the data set with Brugia malayi [8] is 47.33; in the data set on Brugia malayi [9], 0%; with Brugia malayi [10] it was 25.77%; in the data set with Mastomys coucha, “Non-toxic”.
On to `CCCCCSC1=NC(c2ccc(F)cc2)C(C(=O)OCC)=C(C)N1` (centres undefined), for which the result in the data set on Brugia malayi [1], with Brugia malayi [5] and with Brugia malayi [21] was Active. In the data set with Brugia malayi [2], this molecule registered an inhibition at 100 µM of 68.6%. Besides, the inhibition at 50 µM with Brugia malayi [6] was 68.5%. Further, 25 µM produced 25.8% inhibition in the data set on Brugia malayi [7]. Also, the Activity is 142.67 with Brugia malayi [8]; 116.5 in the data set with Brugia malayi [22]; 50% in the data set with Brugia malayi [9]; 30.8% in the data set on Brugia malayi [23]; 67.71% in the data set with Brugia malayi [10]; 38.1% in the data set on Brugia malayi [24]. The values for the Activity with Brugia malayi [25], with Brugia malayi [26] and with Mastomys coucha were 46.03%, 34.31% and “Non-toxic”, respectively.
For `CCCCCCCCCCCCCCSC1=NC(c2ccc(OC)cc2)C(C(=O)OCC)=C(C)N1` (centres undefined), the result in the data set on Brugia malayi [3], with Brugia malayi [11] and in the data set with Brugia malayi [27] was inactive. Moreover, the inhibition result with Brugia malayi [2], with Brugia malayi [6] and with Brugia malayi [7] was “inactive” each time.
